Assay results reported in paper PMC4278532 (Environmental Toxicology and Chemistry / Setac, 2014).

Assays:
[1] = molecular target: T1, human aryl hydrocarbon receptor (AhR) (Homo sapiens, UniProt P35869); experiment: Yeast bioassay; assay type: cell-based; conditions: for concentration at which the bioassay response showed signs of saturation: Figure 3
In short: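 Engineered S. cerevisiae YCM3 (W303a-derived) carries chromosomal full-length human AhR/ARNT under the galactose promoter and a 5×XRE-LacZ plasmid. Kept in glucose medium, diluted to A600 0.04 in 2% galactose medium, exposed 18 h at 30 °C (1% DMSO vehicle). ONPG assay pH 7.0, ~5 min, 37 °C, Na2CO3 stop. A405 normalized to A600, % of 1 µM β-naphthoflavone. Two-parameter fit; n = 4, ≥3 experiments.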

AhR = conditions: cited from earlier work
YCM3 yeast cells = experiment: Toxicity to the yeast cells; assay type: cell-based, Saccharomyces cerevisiae; conditions: for concentrations toxic to the yeast cells: 18 h, precluded data collection; for toxicity to the yeast cells: compared with 2-MP, 3-MP, 4-MP, tested up to 100 µM
[2] = molecular target: T1, human aryl hydrocarbon receptor (AhR); conditions: cited from earlier work

T1 sequence (P35869 11-848): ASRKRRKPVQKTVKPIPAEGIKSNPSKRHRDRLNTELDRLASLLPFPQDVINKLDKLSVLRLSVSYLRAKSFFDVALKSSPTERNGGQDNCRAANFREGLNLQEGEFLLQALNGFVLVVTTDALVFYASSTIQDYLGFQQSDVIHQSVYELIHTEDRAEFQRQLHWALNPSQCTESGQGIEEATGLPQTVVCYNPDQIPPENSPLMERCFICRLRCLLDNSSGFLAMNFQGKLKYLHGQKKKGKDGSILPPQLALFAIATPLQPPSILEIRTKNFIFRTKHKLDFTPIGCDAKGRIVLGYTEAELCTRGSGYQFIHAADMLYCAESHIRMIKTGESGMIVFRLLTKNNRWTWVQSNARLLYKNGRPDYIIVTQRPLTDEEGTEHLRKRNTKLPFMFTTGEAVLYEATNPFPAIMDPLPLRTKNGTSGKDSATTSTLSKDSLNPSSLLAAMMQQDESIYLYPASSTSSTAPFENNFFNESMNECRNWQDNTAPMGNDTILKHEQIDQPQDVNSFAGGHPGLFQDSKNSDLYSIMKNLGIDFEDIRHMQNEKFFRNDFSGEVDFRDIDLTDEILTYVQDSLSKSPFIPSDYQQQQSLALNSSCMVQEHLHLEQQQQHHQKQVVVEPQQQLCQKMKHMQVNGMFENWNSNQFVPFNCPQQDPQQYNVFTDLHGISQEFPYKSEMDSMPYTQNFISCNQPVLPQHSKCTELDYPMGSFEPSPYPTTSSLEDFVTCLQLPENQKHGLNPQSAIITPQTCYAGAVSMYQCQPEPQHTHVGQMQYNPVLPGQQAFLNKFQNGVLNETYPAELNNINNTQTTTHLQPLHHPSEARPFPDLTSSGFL
T1 sequence (P27540 whole entry partner): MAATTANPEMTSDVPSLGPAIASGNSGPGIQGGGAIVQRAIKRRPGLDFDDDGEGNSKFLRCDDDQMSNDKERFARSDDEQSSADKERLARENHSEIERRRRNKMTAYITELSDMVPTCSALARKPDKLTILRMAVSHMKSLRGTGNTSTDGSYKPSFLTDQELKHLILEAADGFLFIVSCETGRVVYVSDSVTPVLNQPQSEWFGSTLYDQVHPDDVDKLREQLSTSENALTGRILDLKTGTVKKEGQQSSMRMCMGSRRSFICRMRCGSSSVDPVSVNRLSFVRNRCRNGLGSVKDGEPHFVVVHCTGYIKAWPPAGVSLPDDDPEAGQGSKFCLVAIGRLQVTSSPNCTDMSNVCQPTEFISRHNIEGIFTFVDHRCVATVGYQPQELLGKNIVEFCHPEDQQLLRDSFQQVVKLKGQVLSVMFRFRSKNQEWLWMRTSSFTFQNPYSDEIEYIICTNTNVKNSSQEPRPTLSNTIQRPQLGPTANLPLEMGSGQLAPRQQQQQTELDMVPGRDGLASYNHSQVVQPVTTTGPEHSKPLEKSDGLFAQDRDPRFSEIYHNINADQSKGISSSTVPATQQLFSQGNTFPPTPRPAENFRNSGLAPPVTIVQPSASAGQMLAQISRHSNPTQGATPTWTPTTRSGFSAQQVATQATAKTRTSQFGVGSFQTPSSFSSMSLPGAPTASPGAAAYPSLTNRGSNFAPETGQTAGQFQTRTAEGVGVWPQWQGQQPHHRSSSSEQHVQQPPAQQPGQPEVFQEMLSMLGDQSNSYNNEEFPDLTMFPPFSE

Row | Structure (SMILES) | concentration at which the bioassay response showed signs of saturation [1] [µM] | AhR activation in a rat liver system (AhR) | concentrations toxic to the yeast cells (YCM3 yeast cells) | also measured
1 | Cc1cccc2c1ccc1ccccc12 [1-MP, 1-methylphenanthrene] | 30 | stronger than 9-MP |  | 
2 | Cc1ccc2c(ccc3ccccc32)c1 [2-MP, 2-methylphenanthrene] |  | stronger than 9-MP | above 50 µM | 
3 | Cc1ccc2ccc3ccccc3c2c1 [3-MP, 3-methylphenanthrene] |  | stronger than 9-MP | above 50 µM | 
4 | c1ccc2c(c1)cc1ccc3cccc4ccc2c1c34 [benzo[a]pyrene] |  |  |  | activity in this yeast bioassay [2]: very potent activator
5 | Cc1cccc2ccc3ccccc3c12 [4-MP, 4-methylphenanthrene] |  |  | above 50 µM | 
6 | Cc1cc2ccccc2c2ccccc12 [9-MP, 9-methylphenanthrene] | 100 |  |  | toxicity to the yeast cells (YCM3 yeast cells): less toxic to the yeast cells
7 | Cc1ccc2ccc3ccc(C)cc3c2c1 [3,6-DMP, 3,6-dimethylphenanthrene] |  |  |  | signal in the bioassay relative to that produced by phenanthrene and the monomethylated derivatives [1]: approximately 50%
8 | c1ccc2c(c1)ccc1ccccc12 [Phenanthrene, phenanthrene, reference compound] | 100 |  |  | toxicity to the yeast cells (YCM3 yeast cells): less toxic to the yeast cells
9 | O=c1cc(-c2ccccc2)oc2ccc3ccccc3c12 [β-NF, β-naphthoflavone] |  |  |  | AhR agonism ([2]; positive control): strong agonist
